{"data": "Results of several laboratories", "note": "Compare with care: the assays were run in different laboratories."}
{"Compound": "CC1(CC(F)(F)F)NC(=O)N(c2ccc(F)c(C(F)(F)F)c2)C1=O (stereo not drawn)", "test": "metabolic stability", "test system": "mouse, liver microsomes", "measurement": "microsomal CLint", "value": "< 7 µL/min/mg"}
{"Compound": "NCCOCC(=O)N1CCCC(C(=O)NCc2nc(-c3ccc(-c4ccc(F)cc4)cc3)cs2)C1 (stereo not drawn)", "test system": "rat, plasma", "conditions": "intravenous, 1 mg/kg", "measurement": "Vd", "value": "26 L/kg"}
{"Compound": "O=C1NC2(CCC2)C(=O)N1c1ccc(F)c(C(F)(F)F)c1", "test": "metabolic stability", "test system": "mouse, liver microsomes", "measurement": "microsomal CLint", "value": "42 µL/min/mg"}
{"Compound": "C/C=C1/CN2CC[C@@]34c5cc(O)ccc5N(C)[C@]35OC[C@@]4(C(=O)OC)[C@H]1C[C@H]25", "test system": "male Sprague-Dawley rat, plasma", "conditions": "intravenous, 1 mg/kg", "measurement": "Vd", "value": "10.2 L/kg"}
{"Compound": "CC(C)CC(=O)OC[C@H]1O[C@@](C#N)(c2ccc3c(N)ncnn23)[C@H](O)[C@@H]1O", "test": "metabolic stability", "test system": "mouse, hepatocytes", "conditions": "5 µM", "measurement": "hepatocyte CLint", "value": "> 318 µL/min/10⁶ cells"}
{"Compound": "Cc1[nH]c(C)c(S(=O)(=O)Nc2ccc(S(F)(F)(F)(F)F)c(Cl)c2)c1C(=O)N1CCC(F)(F)C1", "test": "metabolic stability", "test system": "mouse, liver microsomes", "measurement": "microsomal CLint", "value": "25.4 µL/min/mg"}
{"Compound": "Cl.Cn1c(=O)n(CCCCN2CCC3(CC2)OCc2ccccc23)c2ccccc21", "test system": "male Sprague-Dawley rat, plasma", "conditions": "intravenous, 5 mg/kg", "measurement": "Vd", "value": "8.4 L/kg"}
{"Compound": "Cc1[nH]c(C)c(S(=O)(=O)Nc2ccc(S(=O)(=O)F)c(Cl)c2)c1C(=O)N1CCC(F)(F)C1", "test": "metabolic stability", "test system": "mouse, liver microsomes", "measurement": "microsomal CLint", "value": "21.8 µL/min/mg"}
{"Compound": "CC[C@H](C)CCCCC(=O)N[C@@H](CCN)C(=O)N[C@H](C(=O)N[C@@H](CCN)C(=O)N[C@H]1CCNC(=O)[C@H]([C@@H](C)O)NC(=O)[C@H](CCN)NC(=O)[C@H](CCN)NC(=O)[C@H](CC(C)C)NC(=O)[C@@H](CC(C)C)NC(=O)[C@H](CCN)NC1=O)[C@@H](C)O", "test system": "male Sprague-Dawley rat, plasma", "conditions": "intravenous, 5 mg/kg", "measurement": "Vd", "value": "0.736 L/kg"}
